{"source": "paper PMC6226357", "about": "(Breast cancer research and treatment, 2018)", "key": {"metastatic breast cancer": {"test_system": "metastatic breast cancer", "details": "cited from earlier work"}, "estradiol": {"test_system": "estradiol", "details": "cited from earlier work"}, "[1]": {"test_system": "tamoxifen-resistant MCF7 xenograft", "details": "tamoxifen-resistant MCF7 mouse xenograft, compared to enzalutamide; cited from earlier work"}, "[2]": {"test_system": "MCF7 (ER+/low AR expression)", "details": "higher potency/efficacy than enzalutamide; cited from earlier work"}, "[3]": {"test_system": "H16N2 (AR-/PR-/low ER expression)", "details": "higher potency/efficacy than enzalutamide; cited from earlier work"}, "[4]": {"test_system": "AR, wild-type and mutated forms (e.g., F876L and T877A)", "details": "cited from earlier work"}, "[5]": {"test_system": "CYP17 lyase versus CYP17 17-α hydroxylase", "details": "cited from earlier work"}, "[6]": {"test_system": "unresectable locally advanced or metastatic breast cancer", "assay": "Efficacy: clinical benefit rate and tumor response", "type": "in vivo, human", "how_it_was_run": "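Women with triple-negative or postmenopausal ER+/HER2− unresectable locally advanced or metastatic disease took oral 150-mg tablets once daily in continuous 28-day cycles, in de-escalating cohorts. Imaging used bone scan, CT and/or MRI matching the baseline modality, every 2 months in year one and every 3 months thereafter. Clinical benefit was stable disease, partial or complete response (RECIST 1.1), scored at 16 weeks for TNBC and 24 weeks for ER+.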"}, "[7]": {"test_system": "women with locally advanced or metastatic TNBC or ER+ breast cancer", "assay": "Phase 1 safety and tolerability: treatment-emergent adverse events and DLT", "type": "in vivo, human"}, "[8]": {"test_system": "MDA-MB-453 cells (ER−/AR+)", "details": "higher potency/efficacy than enzalutamide; cited from earlier work"}, "[9]": {"test_system": "tamoxifen-resistant MCF7 cells (TAMR)", "details": "higher potency/efficacy than enzalutamide; cited from earlier work"}, "[10]": {"test_system": "women with locally advanced or metastatic TNBC or ER+ breast cancer", "assay": "Treatment duration, discontinuations and dose modifications", "type": "in vivo, human", "details": "all dose cohorts; Twenty-one percent", "how_it_was_run": "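Dosing was oral, once daily, in continuous 28-day cycles. Drug was stopped for loss of clinical benefit, an adverse event precluding further participation, or withdrawal of consent. Toxicity was graded by NCI CTCAE v4.03. Evaluations were every two weeks in Cycle 1, then monthly through the end-of-treatment visit.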"}, "[11]": {"assay": "Pharmacokinetics after a single dose of seviteronel", "type": "in vivo, human", "how_it_was_run": "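Women took a single oral dose as 150-mg tablets. Blood was drawn before dosing and at 0.5, 1, 2, 4, 6, 8 and 24 h afterward. Plasma drug was measured by LC-MS/MS, with a lower limit of quantification of 20 ng/mL (0.05 uM). Parameters were derived by noncompartmental analysis.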"}, "[12]": {"details": "phase 2 TBCRC011, AR+ (ER−/PR−) metastatic breast cancer, N = 26"}, "[13]": {"details": "MDV3100-11, AR+ TNBC, N = 118, intent to treat AR > 0%, ref (12)"}, "[14]": {"details": "randomized phase 2, metastatic ER+ breast cancer, N = 297"}}, "note": "Like-named read-outs stand apart in the source and are kept apart here."}
{"smiles": "CC(O)(CS(=O)(=O)c1ccc(F)cc1)C(=O)Nc1ccc(C#N)c(C(F)(F)F)c1", "note": "(stereo not shown) [bicalutamide]", "values": [{"measurement": "24-week CBR", "setting": "metastatic breast cancer; [12]", "value": 19, "unit": "%"}, {"measurement": "Median progression-free survival (PFS)", "setting": "metastatic breast cancer; [12]", "value": 12, "unit": "weeks"}, {"measurement": "Objective responses", "setting": "metastatic breast cancer; [12]", "value": "no objective responses"}]}
{"smiles": "CNC(=O)c1ccc(N2C(=S)N(c3ccc(C#N)c(C(F)(F)F)c3)C(=O)C2(C)C)cc1F", "note": "[enzalutamide]", "values": [{"measurement": "Increase in estradiol", "setting": "estradiol; given in combination with anastrozole", "value": 40, "unit": "%"}, {"measurement": "Increase in estradiol", "setting": "estradiol; given in combination with exemestane", "value": 13, "unit": "%"}, {"measurement": "16-week CBR", "setting": "metastatic breast cancer; [13]", "value": 25, "unit": "%"}, {"measurement": "24-week CBR", "setting": "metastatic breast cancer; [13]", "value": 20, "unit": "%"}, {"measurement": "Median PFS", "setting": "metastatic breast cancer; [13]", "value": 12.6, "unit": "weeks"}]}
{"smiles": "N#Cc1ccc(C(c2ccc(C#N)cc2)n2cncn2)cc1", "note": "[letrozole]", "values": [{"measurement": "Decline in estradiol", "setting": "estradiol; postmenopausal women with ER+ BC, by 3 months of treatment", "value": "approximately 36%"}]}
{"smiles": "C[C@]12CC[C@H](O)CC1=CC[C@@H]1[C@@H]2CC[C@]2(C)C(c3cccnc3)=CC[C@@H]12", "note": "[abiraterone]", "values": [{"measurement": "24-month CBR", "setting": "metastatic breast cancer; metastatic AR+ TNBC, N = 30, evaluable AR ≥ 10%", "value": 20, "unit": "%"}, {"measurement": "24-month CBR", "setting": "metastatic breast cancer; metastatic ER+/AR+ breast cancer, N = 32, evaluable AR ≥ 1%", "value": 22, "unit": "%"}, {"measurement": "Median PFS", "setting": "metastatic breast cancer; [14]", "value": 3.7, "unit": "months"}]}
{"smiles": "CC(C)[C@](O)(c1ccc2cc(OC(F)F)c(OC(F)F)cc2c1)c1c[nH]nn1", "note": "[Seviteronel]", "values": [{"measurement": "Survival", "setting": "[1]", "value": "increased survival"}, {"measurement": "Tumor growth", "setting": "[1]", "value": "inhibited tumor growth"}, {"measurement": "Estrogen-stimulated proliferation and cell growth in a soft agar assay", "setting": "[2]", "value": "inhibited"}, {"measurement": "Cellular proliferation", "setting": "[3]", "value": "inhibited"}, {"measurement": "AR inhibition mechanism", "setting": "[4]", "value": "competitive antagonism"}, {"measurement": "Selectivity for CYP17 lyase versus CYP17 17-α hydroxylase inhibition", "setting": "[5]", "value": "approximately 10 fold"}, {"measurement": "Subjects reaching at least CBR16", "setting": "[6]; 450 mg QD cohort (RP2D), 2 TNBC CBR16 and 2 ER+ CBR24", "value": "4 of 7"}, {"measurement": "Subjects reaching CBR24 (24-week clinical benefit rate)", "setting": "[6]; across dose groups, 2 of 19 subjects", "value": 11, "unit": "%"}, {"measurement": "Subjects reaching at least CBR16 (16-week clinical benefit rate)", "setting": "[6]; across dose groups, Five of 19 subjects", "value": 26.3, "unit": "%"}, {"measurement": "Objective tumor responses", "setting": "[6]; all dose cohorts", "value": "no objective tumor responses"}, {"measurement": "Deaths reported", "setting": "[7]; all considered unrelated to study drug (disease progression n=2, hepatic failure n=1, ischemic stroke n=1)", "value": 4}, {"measurement": "Fatigue, AE incidence", "setting": "[7]; female, human, in vivo", "value": 37, "unit": "%"}, {"measurement": "Nausea, AE incidence", "setting": "[7]; female, human, in vivo", "value": 42, "unit": "%"}, {"measurement": "Subjects with SAE Gr 3 or greater", "setting": "[7]; female, human, in vivo", "value": 12, "unit": "subjects"}, {"measurement": "Tremor, AE incidence", "setting": "[7]; female, human, in vivo", "value": 42, "unit": "%"}, {"measurement": "Vomiting, AE incidence", "setting": "[7]; female, human, in vivo", "value": 37, "unit": "%"}, {"measurement": "Recommended phase 2 dose (RP2D) in women", "setting": "[7]; female, human, in vivo, po", "value": 450, "unit": "mg QD"}, {"measurement": "Hepatic transaminase elevation", "setting": "[7]; in vivo", "value": "not associated with hepatic transaminase elevation"}, {"measurement": "Hypokalemia", "setting": "[7]; in vivo", "value": "not seen"}, {"measurement": "Serious adverse events (SAE) Gr 3 or greater, number of events", "setting": "[7]; in vivo", "value": "Fifteen"}, {"measurement": "Tolerability", "setting": "[7]; in vivo, po", "value": "generally well tolerated"}, {"measurement": "DHT-stimulated growth", "setting": "[8]", "value": "inhibited"}, {"measurement": "Growth of tamoxifen-resistant MCF7 cells", "setting": "[9]", "value": "inhibited"}, {"measurement": "Subjects with a dose reduction due to an AE", "setting": "[10]", "value": "4/19"}, {"measurement": "half-life", "setting": "[11]; female, human, plasma, oral, 750 mg, Half-life, single dose, across 450, 600, 750 mg", "value": "6.4 to 8.4", "unit": "h"}, {"measurement": "Dose relationship of peak and trough plasma concentrations and AUC", "setting": "[11]; single dose, 450-750 mg, women", "value": "dose-proportional relationship"}, {"measurement": "Relationship between exposure and body surface area and body mass index", "setting": "[11]; three dose levels combined", "value": "moderate relationship"}]}
{"smiles": "C=C1C[C@@H]2[C@H](CC[C@]3(C)C(=O)CC[C@@H]23)[C@@]2(C)C=CC(=O)C=C12", "note": "[exemestane]", "values": [{"measurement": "Median PFS", "setting": "metastatic breast cancer; [14]", "value": 3.7, "unit": "months"}]}
